Experimental data from ChEMBL document CHEMBL3352690, “Synthesis and evaluation of arylpiperazines derivatives of 3,5-dioxo-(2H,4H)-1,2,4-triazine as 5-HT1AR ligands” (Bioorg Med Chem Lett, 2014).

Columns and labels:
[1] = target: T1, Adrenergic receptor alpha-1 (Homo sapiens, UniProt P35348+P25100+P35368); assay: Displacement of [3H]-7-methoxyprazosin from alpha1 adrenergic receptor (unknown origin) by competition binding assay
T1 sequence (P35348 whole entry): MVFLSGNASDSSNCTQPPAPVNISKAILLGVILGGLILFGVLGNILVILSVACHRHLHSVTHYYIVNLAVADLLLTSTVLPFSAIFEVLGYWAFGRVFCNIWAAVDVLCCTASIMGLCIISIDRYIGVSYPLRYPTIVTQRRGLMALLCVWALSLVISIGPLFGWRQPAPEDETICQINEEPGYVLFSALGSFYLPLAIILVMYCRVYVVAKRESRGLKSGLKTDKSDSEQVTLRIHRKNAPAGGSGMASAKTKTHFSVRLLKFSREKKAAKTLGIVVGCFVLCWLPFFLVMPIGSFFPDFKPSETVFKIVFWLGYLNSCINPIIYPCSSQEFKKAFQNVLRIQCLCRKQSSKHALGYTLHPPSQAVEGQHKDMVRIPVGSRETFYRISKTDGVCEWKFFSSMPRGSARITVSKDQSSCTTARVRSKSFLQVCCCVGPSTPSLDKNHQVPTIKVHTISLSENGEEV
T1 sequence (P25100 whole entry): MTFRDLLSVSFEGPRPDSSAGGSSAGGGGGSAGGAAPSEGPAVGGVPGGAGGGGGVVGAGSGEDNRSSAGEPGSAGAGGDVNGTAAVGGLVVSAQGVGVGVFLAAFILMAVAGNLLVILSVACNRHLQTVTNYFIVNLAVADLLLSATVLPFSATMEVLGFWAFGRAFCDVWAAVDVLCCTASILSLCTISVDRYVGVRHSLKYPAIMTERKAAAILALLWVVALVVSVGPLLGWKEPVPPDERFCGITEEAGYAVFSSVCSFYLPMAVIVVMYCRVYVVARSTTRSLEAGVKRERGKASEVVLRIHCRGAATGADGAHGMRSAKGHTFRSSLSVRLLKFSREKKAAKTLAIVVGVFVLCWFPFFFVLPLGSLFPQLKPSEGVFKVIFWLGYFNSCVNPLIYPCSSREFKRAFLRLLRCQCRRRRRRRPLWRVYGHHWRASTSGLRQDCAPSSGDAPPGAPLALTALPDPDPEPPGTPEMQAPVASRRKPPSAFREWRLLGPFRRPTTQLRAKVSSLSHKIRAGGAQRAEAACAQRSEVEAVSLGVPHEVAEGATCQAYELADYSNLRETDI
T1 sequence (P35368 whole entry): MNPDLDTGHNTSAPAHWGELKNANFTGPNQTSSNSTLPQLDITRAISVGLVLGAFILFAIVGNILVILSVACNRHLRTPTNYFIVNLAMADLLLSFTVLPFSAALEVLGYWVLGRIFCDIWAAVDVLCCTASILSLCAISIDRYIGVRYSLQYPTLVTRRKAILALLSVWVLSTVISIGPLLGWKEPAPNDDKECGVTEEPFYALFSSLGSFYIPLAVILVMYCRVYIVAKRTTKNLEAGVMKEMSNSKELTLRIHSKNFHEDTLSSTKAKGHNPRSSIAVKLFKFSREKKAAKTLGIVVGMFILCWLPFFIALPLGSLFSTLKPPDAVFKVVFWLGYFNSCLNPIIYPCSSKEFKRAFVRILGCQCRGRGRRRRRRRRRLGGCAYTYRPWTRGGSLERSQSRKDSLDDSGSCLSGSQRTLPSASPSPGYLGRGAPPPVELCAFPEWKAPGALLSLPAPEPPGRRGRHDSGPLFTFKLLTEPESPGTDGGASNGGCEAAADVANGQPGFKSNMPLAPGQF
How it was run: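 Competition binding against [3H]-7-methoxyprazosin, with phentolamine as the reference compound.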

[2] = target: T2, 5-hydroxytryptamine receptor 1A (Homo sapiens, UniProt P08908); assay: Displacement of [3H]8-OH-DPAT from 5HT1AR (unknown origin) by competition binding assay
T2 sequence (P08908 whole entry): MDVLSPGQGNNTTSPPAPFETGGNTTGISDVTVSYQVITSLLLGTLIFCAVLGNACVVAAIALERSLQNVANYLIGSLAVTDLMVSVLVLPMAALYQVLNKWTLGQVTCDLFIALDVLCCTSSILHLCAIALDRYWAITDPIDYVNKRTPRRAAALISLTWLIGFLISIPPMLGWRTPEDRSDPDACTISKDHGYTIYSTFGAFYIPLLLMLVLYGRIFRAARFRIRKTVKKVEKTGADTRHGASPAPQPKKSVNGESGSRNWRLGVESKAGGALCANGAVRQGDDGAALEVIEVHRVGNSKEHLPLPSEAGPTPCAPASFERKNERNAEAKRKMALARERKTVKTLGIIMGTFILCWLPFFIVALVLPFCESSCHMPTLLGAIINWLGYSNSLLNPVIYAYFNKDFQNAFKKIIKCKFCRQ

Homo sapiens = species: Homo sapiens; assay: Selectivity index, ratio of Ki for alpha1 adrenergic receptor (unknown origin) to Ki for 5HT1AR (unknown origin)
[3] = target: T3, 5-hydroxytryptamine receptor 1A (Homo sapiens) (UniProt P08908); assay: Agonist activity at human 5HT1AR expressed in CHO cells assessed as increase in [35S]GTPgammaS binding by liquid scintillation spectrometry relative to untreated control; assay type: functional, cell-based; conditions: in the assay text read “relative to 5-HT” for “relative to untreated control”
T3 sequence (whole entry): T2 sequence (P08908 whole entry)
How it was run: (§1)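 CHO-h5-HT1A cell membranes (30 μg) preincubated 5 min at room temperature with set concentrations of ligand in 20 mM HEPES pH 7.4, 3 mM MgCl2, 100 mM NaCl, 3 μM GDP. [35S]GTPγS (0.1 nM) then added, 60 min at room temperature. Stopped by rapid filtration through GF/B filters with three ice-cold 20 mM HEPES pH 7.4 washes. Bound radioactivity counted by liquid scintillation.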

[4] = target: T3, 5-hydroxytryptamine receptor 1A (Homo sapiens); assay: (§2) Agonist activity at human 5HT1AR expressed in CHO cells assessed as increase in [35S]GTPgammaS binding by liquid scintillation spectrometry; assay type: functional, cell-based; how it was run: as §1
[5] = target: T2, 5-hydroxytryptamine receptor 1A; assay: as §2; assay type: functional, cell-based; how it was run: as §1

SMILES	Ki [1]	Ki [2]	Ratio Ki (Homo sapiens)	Emax [3]	Activity [4]	EC50 [5]
Cn1c(=O)cnn(CCCCN2CCN(c3cccc4ccc(O)cc34)CC2)c1=O	24.5 nM	0.44 nM				
Cn1c(=O)cnn(CCCCN2CCN(c3c(Br)cccc3C#N)CC2)c1=O	450 nM	28 nM				
Cn1c(=O)cnn(CCCCN2CCN(c3ncccc3F)CC2)c1=O	> 10000 nM	1.2 nM		80%	Dose-dependent effect	0.8 nM
Cn1c(=O)cnn(CCCCN2CCN(c3ccccn3)CC2)c1=O	262 nM	1.1 nM		85%	Dose-dependent effect	0.08 nM
Cn1c(=O)cnn(CCCCN2CCN(c3cccc(Br)n3)CC2)c1=O	> 10000 nM	1.4 nM				
Cn1c(=O)cnn(CCCCN2CCN(c3ncccn3)CC2)c1=O [EPTAPIRONE]	> 10000 nM	175 nM				
Cn1c(=O)cnn(CCCCN2CCN(c3cccc(F)n3)CC2)c1=O	> 10000 nM	0.2 nM		95%	Dose-dependent effect	0.2 nM
Cn1c(=O)cnn(CCCCN2CCN(c3ccc(I)cc3)CC2)c1=O	103 nM	58.8 nM				
CCOc1ccc2cccc(N3CCN(CCCCn4ncc(=O)n(C)c4=O)CC3)c2c1	48 nM	2.1 nM				
Cn1c(=O)cnn(CCCCN2CCN(c3ccc(F)cn3)CC2)c1=O	> 10000 nM	68 nM				
Cn1c(=O)cnn(CCCCN2CCN(c3c(F)cccc3C#N)CC2)c1=O	> 10000 nM	4.8 nM				
Cn1c(=O)cnn(CCCCN2CCN(c3cccc(O)c3)CC2)c1=O	> 10000 nM	2.8 nM				
COc1ccc2cccc(N3CCN(CCCCCn4ncc(=O)n(C)c4=O)CC3)c2c1	> 10000 nM	240 nM				

Next, values leading:

Ki [1]	Ki [2]	Ratio Ki (Homo sapiens)	Emax [3]	Activity [4]	EC50 [5]	SMILES
> 10000 nM	8 nM					Cn1c(=O)cnn(CCCCN2CCN(c3ccccc3S)CC2)c1=O
1.8 nM	0.66 nM					CCOc1ccccc1N1CCN(CCCCn2ncc(=O)n(C)c2=O)CC1
450 nM	220 nM					CNc1ccccc1N1CCN(CCCCn2ncc(=O)n(C)c2=O)CC1
> 10000 nM	1.7 nM	> 10000				Cn1c(=O)cnn(CCCCN2CCN(c3ccccc3O)CC2)c1=O
> 10000 nM	350 nM					Cn1c(=O)cnn(CCCN2CCN(c3ccccc3)CC2)c1=O
380 nM	215 nM					COc1ccc(N2CCN(CCCCn3ncc(=O)n(C)c3=O)CC2)c(C#N)c1
> 10000 nM	150 nM					COc1ccccc1N1CCN(CCCCCn2ncc(=O)n(C)c2=O)CC1
9.73 nM	1.89 nM					Cn1c(=O)cnn(CCCCN2CCN(c3ccccc3F)CC2)c1=O
64 nM	2.5 nM	25	93%	Dose-dependent effect	0.3 nM	Cn1c(=O)cnn(CCCCN2CCN(c3ccccc3)CC2)c1=O
> 10000 nM	180 nM					COc1ccccc1N1CCN(CCCn2ncc(=O)n(C)c2=O)CC1
280 nM	0.8 nM	42				Cn1c(=O)cnn(CCCCN2CCN(c3ccccc3OCCCF)CC2)c1=O
> 10000 nM	250 nM					Cn1c(=O)cnn(CCCN2CCN(c3ccccc3F)CC2)c1=O
350 nM	180 nM					CN(C)c1ccccc1N1CCN(CCCCn2ncc(=O)n(C)c2=O)CC1
> 10000 nM	190 nM					COc1ccc(N2CCN(CCCCn3ncc(=O)n(C)c3=O)CC2)c(OC)c1
7.3 nM	0.835 nM					Cn1c(=O)cnn(CCCCN2CCN(c3ccccc3C#N)CC2)c1=O
> 10000 nM	175 nM					COc1ccc2cccc(N3CCN(CCCn4ncc(=O)n(C)c4=O)CC3)c2c1
6.75 nM		45		Dose-dependent effect		COc1ccccc1N1CCN(CCCCn2ncc(=O)n(C)c2=O)CC1
> 10000 nM	240 nM					COc1ccccc1N1CCN(CCn2ncc(=O)n(C)c2=O)CC1
1.8 nM	0.46 nM					CSc1ccccc1N1CCN(CCCCn2ncc(=O)n(C)c2=O)CC1
> 10000 nM	414 nM					COc1ccc(N2CCN(CCCCn3ncc(=O)n(C)c3=O)CC2)cc1
